From ChEMBL document CHEMBL1125061, “Antitumor agents. 111. New 4-hydroxylated and 4-halogenated anilino derivatives of 4'-demethylepipodophyllotoxin as potent inhibitors of human DNA topoisomerase II” (1990)

Legend:
[1] = molecular target: T1, DNA topoisomerase II (Homo sapiens) (UniProt P11388+Q02880); assay: Inhibition of DNA topoisomerase II at 100 uM.; format: protein assay
Method in brief: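 Human DNA topoisomerase II inhibition, tested at 25, 50 and 100 μM. […] The ID₅₀ is set from the degree of inhibition across the three concentrations.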

Homo sapiens = species on record: Homo sapiens; assay: Cellular protein-DNA complex formation at 10 uM.; format: functional; parameters: reference not given here
[2] = In vitro cytotoxicity against KB cells after a 3-day incubation.; format: functional; conditions: Homo sapiens, 72 h, read-out: ID50 (the source's name)
Method in brief: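 KB cell culture, 3-day incubation with drug; read-out was cell number. ID50 taken as the concentration giving a 50% reduction in cell number.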

[3] = molecular target: T1, DNA topoisomerase II (Homo sapiens); assay: Evaluated for inhibitory activity against DNA topoisomerase II; format: protein assay

Compound	inhibition [1] [%]	Complex formation (Homo sapiens) [%]	IC50 [2] [µM]	ID50 [3] [µM]
COc1cc([C@@H]2c3cc4c(cc3[C@@H](Nc3ccccc3F)[C@H]3COC(=O)[C@H]23)OCO4)cc(OC)c1O	50	121	0.25	–
COc1cc([C@@H]2c3cc4c(cc3[C@@H](Nc3cccc(Cl)c3)[C@H]3COC(=O)[C@H]23)OCO4)cc(OC)c1O	50	51	2.29	–
COc1cc([C@@H]2c3cc4c(cc3[C@@H](Nc3ccccc3O)[C@H]3COC(=O)[C@H]23)OCO4)cc(OC)c1O	> 75	151	4.54	25
COc1cc([C@@H]2c3cc4c(cc3[C@@H](Nc3cccc(F)c3)[C@H]3COC(=O)[C@H]23)OCO4)cc(OC)c1O	75	158	0.23	50
COc1cc([C@@H]2c3cc4c(cc3[C@@H](Nc3ccc(Cl)cc3)[C@H]3COC(=O)[C@H]23)OCO4)cc(OC)c1O	75	99	0.22	50
COc1cc([C@@H]2c3cc4c(cc3[C@@H](Nc3ccc(I)cc3)[C@H]3COC(=O)[C@H]23)OCO4)cc(OC)c1O	25	64	0.34	–
COc1cc([C@@H]2c3cc4c(cc3[C@@H](Nc3ccccc3Cl)[C@H]3COC(=O)[C@H]23)OCO4)cc(OC)c1O	25	32	2.34	–
COc1cc([C@@H]2c3cc4c(cc3[C@@H](Nc3ccc(F)cc3)[C@H]3COC(=O)[C@H]23)OCO4)cc(OC)c1O	> 75	213	0.24	10
COc1cc([C@@H]2c3cc4c(cc3[C@@H](O[C@@H]3O[C@@H]5CO[C@@H](C)O[C@H]5[C@H](O)[C@H]3O)[C@H]3COC(=O)[C@H]23)OCO4)cc(OC)c1O [ETOPOSIDE]	75	100	0.2	50
COc1cc([C@@H]2c3cc4c(cc3[C@@H](Nc3cc(F)cc(F)c3)[C@H]3COC(=O)[C@H]23)OCO4)cc(OC)c1O	50	115	1.08	50
COc1cc([C@@H]2c3cc4c(cc3[C@@H](Nc3cccc(Br)c3)[C@H]3COC(=O)[C@H]23)OCO4)cc(OC)c1O	25	62	2.36	–
COc1cc([C@@H]2c3cc4c(cc3[C@@H](Nc3ccc(Br)cc3)[C@H]3COC(=O)[C@H]23)OCO4)cc(OC)c1O	50	179	0.22	100
COc1cc([C@@H]2c3cc4c(cc3[C@@H](Nc3cccc(O)c3)[C@H]3COC(=O)[C@H]23)OCO4)cc(OC)c1O	> 75	290	0.45	5
COc1cc([C@@H]2c3cc4c(cc3[C@@H](Nc3ccc(O)cc3)[C@H]3COC(=O)[C@H]23)OCO4)cc(OC)c1OC	25	21	0.59	–
COc1cc([C@@H]2c3cc4c(cc3[C@@H](Nc3ccccc3O)[C@H]3COC(=O)[C@H]23)OCO4)cc(OC)c1OC	25	6	4.11	–
COc1cc([C@@H]2c3cc4c(cc3[C@@H](Nc3ccc(O)cc3)[C@H]3COC(=O)[C@H]23)OCO4)cc(OC)c1O	75	211	2.26	25
COc1cc([C@@H]2c3cc4c(cc3[C@@H](Nc3cccc(O)c3)[C@H]3COC(=O)[C@H]23)OCO4)cc(OC)c1OC	25	37	0.31	–
